SENP1 inh: SENP1 (human) catalytic domain inhibition | Q9P0U3 | recombinant SENP1 catalytic domain, CyPet-SUMO1-YPet FRET cleavage | inhibition, % at 10 µM | hit rate 0.21% among 360,000;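 active = inhibition at least 30% at 10 µM, raw YFP signal under a set limit, fluorescence ratio 0.5 to 1.5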;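 also: 0% = enzyme with DMSO and 100% = no enzyme wells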
Target sequence (Q9P0U3 419-644 limits assumed): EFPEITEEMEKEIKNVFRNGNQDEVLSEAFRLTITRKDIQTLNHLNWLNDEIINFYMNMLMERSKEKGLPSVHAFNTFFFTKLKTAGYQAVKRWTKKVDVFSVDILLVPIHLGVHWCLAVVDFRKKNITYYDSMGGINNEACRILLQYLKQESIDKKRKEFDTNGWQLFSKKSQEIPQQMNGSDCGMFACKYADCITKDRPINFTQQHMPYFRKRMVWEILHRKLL
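material = recombinant human SENP1 catalytic domain, His6-tagged | quantity = 20 pM enzyme | reagent = 25 nM SUMO1 FRET substrate | compound dosing = 10 µM single point, 0.5% DMSO | timing = 50 min enzyme reaction, room temperature, light-protected | detection = FRET, CFP and YFP emission | control set = no-enzyme low, enzyme-DMSO high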
SENP6 inh: SENP6 protease inhibition | Recombinant SENP6 catalytic domain, aminoluciferin luminescence | inhibition, % at 10 µM | hit rate 1.8% among 330,000 | AID 2599;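 active = inhibition above about 50% at the single tested dose, limit read from the data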;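 also: plate controls were DMSO wells with enzyme for no effect and DMSO wells lacking enzyme for full effect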
SENP8 block-1: blocks human SENP8 cleavage of Nedd8 substrate; hit rate 0.64% among 360,000; recombinant SENP8, Nedd8 substrate fluorescence; inhibition, % at 20 µM; in the data active = inhibition mostly above about 40%, no sharp cut-off; inactive = mostly below about 27%
Target sequence (Q96LD8 whole entry, looked up): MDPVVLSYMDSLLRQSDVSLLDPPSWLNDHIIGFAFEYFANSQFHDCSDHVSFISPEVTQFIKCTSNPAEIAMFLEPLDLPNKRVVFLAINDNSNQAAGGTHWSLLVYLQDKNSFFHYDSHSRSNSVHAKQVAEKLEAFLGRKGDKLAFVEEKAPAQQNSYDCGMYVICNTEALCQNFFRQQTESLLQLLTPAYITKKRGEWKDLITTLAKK
SENP8 block-2: inhibitors of human SENP8 protease; purified SENP8, Z-RLRGG-aminoluciferin cleavage, luminescence; Q96LD8; hit rate 1.2% among 330,000; inhibition, % at 10 µM; AID 2540; in the data active = inhibition above about 50%
SENP7 inh: blocks the human protease SENP7 | Q9BQF6 | recombinant SENP7, Z-RLRGG-aminoluciferin luminescence, 40 min | inhibition, % at 5 µM | hit rate 1.5% among 330,000 | AID 434973;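 active = inhibition above about 50% at the single test dose, limit read from the data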;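 also: plate controls were DMSO with enzyme for no effect and no enzyme buffer wells for full effect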
The depositor's hits bear a star; i = inactive; · = not tested or not shown. Compounds with a hit are over-represented: about 2.5% of the library has one in this group of screens.

SMILES	SENP1 inh	SENP6 inh	SENP8 block-1	SENP8 block-2	SENP7 inh
CCCCCOC(=O)c1c(N)n(CCOC)c2nc3ccccc3nc12	-101.8	8.5	-262.2	62.7*	63.9*
NC1=C(Cl)C(=O)c2ccc(S(N)(=O)=O)cc2C1=O	2.5	·	96.1*	·	·
CNc1ccc2ncc(-c3ccccc3C(C)=O)n2n1	-3.0	·	-123.8	·	·
COc1ccccc1N(C)S(=O)(=O)c1ccc(C(=O)Nc2nc(C)cs2)cc1	0.5	-1.1	-1.2	-10.0	0.3
Oc1ccccc1N=Cc1ccc[nH]1	5.9	13.6	40.6*	7.6	11.9
CCCCOCCOC(=O)C1OC1(C)c1ccccc1 (stereo not drawn)	0.8	·	-0.2	·	·
COC(=O)C1=C(C(=O)OC)SC(=C2C(=S)C(C)(C)N(C(=O)C(C)C)c3ccccc32)S1	4.8	2.4	46.3*	1.1	8.1
CCCCCCCCCCCC1=C(O)C(=O)C=C(O)C1=O	4.5	·	45.9*	·	·
CN(C)c1ccc(/C=C2\N=C(c3ccc(Cl)c([N+](=O)[O-])c3)NC2=O)cc1	64.7*	14.7	35.3	10.4	0.9
CNC(C)C#Cc1ccc2oc3cc(C)c(C)cc3c(=O)c2c1 (stereo not drawn)	-30.8	84.1*	-94.1	68.6*	42.6
Cc1ccc(S(=O)(=O)Nc2ccc3cc([N+](=O)[O-])ccc3c2[N+](=O)[O-])cc1	53.0*	·	23.2	·	·
N#Cc1cc(N)ccc1-n1cccc1	1.1	-1.3	-445.1	-10.2	-9.7
C[C@H]1CCC(=O)N([C@H](CSc2ccc(Br)cc2)Cc2ccccc2)CC1	-0.2	-3.8	2.2	5.3	1.2
COC(=O)c1nn(-c2ccc(OC)cc2)c(=O)cc1Sc1ccc(C)cc1	-6.7	23.0	-6.5	5.1	2.2
O=c1c(O)c(-c2ccc(O)c(O)c2)oc2cc(O)cc(O)c12	64.4	53.0*	33.0*	27.7	2.6
CC(=O)C[C@H](O)CC(=O)[C@H]1OC(=O)[C@H](C)C/C=C\Cc2ccccc21	-1.3	-7.7	10.0	-10.6	2.9
O=C(O)c1ccc(Nc2nc3c(s2)CCCC3)cc1	-1.1	98.9*	-87.6	96.2*	100.0*
O=C(c1ccccc1)n1ccc(-c2cnc(-c3ccccc3)s2)n1	4.0	56.6*	i	67.5*	90.1*
COC1=C(Br)C(=O)c2ncccc2C1=O	8.4	·	104.7*	·	·
COC(=O)c1ccccc1NC1=C/C(=N\S(=O)(=O)c2ccc(C(=O)O)cc2)c2ccccc2C1=O	4.1	72.5*	-20.1	90.4*	24.0
COc1ccc(NC(=O)CSc2nnc(NC(=O)C3CC3)s2)cc1OC	-0.5	-14.5	3.9	2.4	0.9
O=C(/C=C/c1ccccc1)NCCSc1ccc(Cl)cc1	2.8	-12.4	40.2*	-0.8	11.5
CC1=NN(c2ccc([N+](=O)[O-])cc2)C(=O)C1	0.1	·	71.0*	·	·
N#Cc1cc2c(nc1SCc1nc3ccccc3[nH]1)CCC2	·	80.6*	·	54.1*	12.1
C/C(=N/N=C(\C)c1ccccc1O)c1ccccc1O	68.1	-1.4	29.4	-9.2	47.2
SMILES	SENP1 inh	SENP6 inh	SENP8 block-1	SENP8 block-2	SENP7 inh
CN(C)c1ccc(NC2=C(Cl)C(=O)c3ccccc3C2=O)cc1	1.4	38.1	42.6*	9.2	2.6
COCCOC(=O)c1c(N)n(CCCN2CCOCC2)c2nc3ccccc3nc12	-110.1	-7.1	-450.1	-7.5	12.6
CCCC(C)Sc1nc2c([nH]1)c(=S)n(C)c(=O)n2C (stereo not drawn)	3.4	·	-16.2	·	·
O=c1c2ccccc2ncn1Cc1ccc(Cl)c(Cl)c1	-0.8	-4.2	6.1	-0.2	3.9
CSc1cc(SC)ncn1	-1.0	·	13.8	·	·
O=c1[nH]c(-c2ccccn2)cc2ccccc12	-1.5	5.2	-417.0	-3.0	-0.3
CC1(C)CC(N=C2C([N+](=O)[O-])=CC=C3C2=NC2(CCCCC2)N3O)CC(C)(C)N1	0.9	24.2	49.5*	8.5	7.4
COC(=O)C1=C(C(=O)OC)SC(=C2C(=S)C(C)(C)N(C(=O)C3CC3)c3ccccc32)S1	5.3	9.7	41.7*	-5.3	10.4
COc1ccc(-c2cc(C(=O)N3CCCCCC3)no2)cc1OC	2.0	-12.7	-2.0	-14.8	-4.6

High-throughput results as filed in PubChem BioAssay.
